Laboratory results from ChEMBL document CHEMBL1153722, “Design, synthesis, and characterization of peptide-based rab geranylgeranyl transferase inhibitors” (J Med Chem, 2009).
Active and inactive are the calls of the source. No cut-off for these calls is given here. Square brackets hold non-standard residues; d marks the D form. Peptide text beside a SMILES is read from it. * marks the point of attachment. NMeF = CN[C@@H](Cc1ccccc1)C(=O)O; Cbz = O=C(OCc1ccccc1)*; NHOH = ON*

What was measured:
[1] = Displacement of Mant-FPP from rat recombinant Rab geranylgeranyltransferase by co-titration based fluorescence assay
Outline: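 RabGGTase was titrated into 300 nM Mant-FPP at several fixed inhibitor concentrations. Apparent Kd of Mant-FPP was obtained at each inhibitor level by quadratic fitting. Linear versus hyperbolic dependence of apparent Kd on inhibitor concentration was taken as competitive versus partially competitive binding.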

[2] = Inhibition of rat recombinant Rab geranylgeranyltransferase iin presence of canine Rab7 and rat REP1 by NBD-FPP based continuous fluorimetric assay
Outline: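 Continuous fluorometric assay in 96/384-well format: 3 μM Rab7, 3 μM REP1, 9 μM NBD-FPP and 400 nM RabGGTase, with or without inhibitor. IC50 was calculated from three independent measurements.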

Rattus norvegicus [3] = organism: Rattus norvegicus; assay: Displacement of NBD-FPP from rat recombinant Rab geranylgeranyltransferase by fluorescence titration
Outline: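 Displacement titration: 400 nM NBD-FPP was pre-equilibrated with 550 nM RabGGTase. Inhibitor was added stepwise in 1 or 5 μM increments while NBD fluorescence was monitored. The end point was controlled by a final addition of GGPP to 4 μM.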

Rattus norvegicus [4] = organism: Rattus norvegicus; assay: Inhibition of rat recombinant Rab geranylgeranyltransferase at 100 uM in presence of canine Rab7 and rat REP1 NBD-FPP based continuous fluorimetric assay
Outline: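 Continuous fluorometric assay in 96/384-well format: 3 μM Rab7, 3 μM REP1, 9 μM NBD-FPP and 400 nM RabGGTase, with or without inhibitor. […] IC50 was calculated from three independent measurements.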

[5] = test system: COS-7 (Chlorocebus aethiops); assay: Inhibition of recombinant Rab geranylgeranyltransferase expressed in COS-7 cells assessed as inhibition of geranylgeranylation of EYFP-Rab7 protein at 10 to 100 uM by Western blot relative to compactin
[6] = Inhibition of rat recombinant Rab geranylgeranyltransferase by SDS-PAGE end point assay
Outline: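 End-point transfer of fluorescent prenyl analogues (NBD-GPP or NBD-FPP) to protein substrates was run for 10 min at varied inhibitor concentrations. Substrates were GST-KiRas for FTase, GST-RhoA for GGTase-I and Rab7 for RabGGTase. Reactions were quenched with SDS sample buffer and run on SDS-PAGE. Fluorescent bands were quantified by densitometry.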

[7] = test system: COS-7 (Chlorocebus aethiops); assay: Inhibition of recombinant Rab geranylgeranyltransferase expressed in COS-7 cells assessed as inhibition of geranylgeranylation of EYFP-Rab7 protein by Western blot; design: concentration or dose not given beside the values; details: dose or concentration not given here
[8] = test system: COS-7 (Chlorocebus aethiops); assay: Cytotoxicity in monkey COS-7 cells at 100 uM; details: COS-7, 100 µM
[9] = target: geranylgeranyltransferase type-I (Rattus norvegicus); assay: Inhibition of rat recombinant GGTase-1 by SDS-PAGE end point assay
[10] = target: protein farnesyltransferase (Rattus norvegicus); assay: Inhibition of rat recombinant FTase by SDS-PAGE end point assay

CN(C(=O)[C@@H](Cc1c[nH]cn1)NC(=O)OCc1ccccc1)[C@@H](Cc1ccccc1)C(=O)N[C@@H](Cc1ccc(O)cc1)C(=O)O
Ki [1]: 4.5 µM
IC50 [2]: 22.7 µM
Activity (Rattus norvegicus [3]): Active

CCCCCCCCCCC(=O)N[C@@H](Cc1c[nH]cn1)C(=O)N[C@@H](Cc1c[nH]cn1)C(=O)N[C@@H](Cc1ccc(O)cc1)C(=O)NCCc1ccccn1
inhibition (Rattus norvegicus [4]): 80%
IC50 [2]: > 100 µM

CCCCCCCCCCC(=O)N[C@@H](Cc1c[nH]cn1)C(=O)N[C@@H](Cc1ccccc1)C(=O)N[C@@H](Cc1ccc(O)cc1)C(=O)N(C)CCc1ccccn1
Ki [1]: 5.4 µM
Activity [5]: Dose-dependent effect
IC50 [6]: 2.8 µM
inhibition [7]: 70%

O=C(O)C(O)(Cc1cccnc1)P(=O)(O)O (stereo unspecified)
Activity [5]: Dose-dependent effect
inhibition [7]: 70%

O=C(CNC(=O)[C@H](Cc1c[nH]cn1)NC(=O)c1coc(-c2ccccc2)n1)N[C@@H](Cc1cn(C(c2ccccc2)(c2ccccc2)c2ccccc2)cn1)C(=O)O
Ki [1]: 5.3 µM
Activity [8]: Non-toxic
IC50 [9]: 6.9 µM
IC50 [10]: 13 µM
Activity [5]: Dose-dependent effect
IC50 [6]: 14 µM
IC50 [2]: 8.1 µM
inhibition [7]: 70%
Activity (Rattus norvegicus [3]): Active

CN(C(=O)[C@H](Cc1cnc[nH]1)NC(=O)OCc1ccccc1)[C@@H](Cc1ccccc1)C(=O)N[C@@H](Cc1c[nH]c2ccccc12)C(=O)NO (Cbz-His-[NMeF]-Trp-{NHOH})
Activity [5]: Dose-dependent effect
inhibition [7]: 70%

O=C(CNC(=O)c1coc(-c2ccccc2)n1)N[C@@H](Cc1ccccc1)C(=O)N[C@@H](Cc1cn(C(c2ccccc2)(c2ccccc2)c2ccccc2)cn1)C(=O)O
IC50 [9]: 5.6 µM
IC50 [10]: 3.4 µM
IC50 [6]: 31 µM
IC50 [2]: 25 µM

CCCCCCCC(=O)N[C@@H](Cc1c[nH]cn1)C(=O)N[C@@H](Cc1ccccc1)C(=O)N[C@@H](Cc1ccc(O)cc1)CN(C)CCc1ccccn1
IC50 [9]: 97 µM
IC50 [10]: 98 µM
IC50 [6]: 8.8 µM
IC50 [2]: 2.8 µM

CCCCCCCCCCC(=O)N[C@@H](Cc1cnc[nH]1)C(=O)N[C@@H](Cc1c[nH]cn1)C(=O)N[C@@H](Cc1ccc(O)cc1)C(=O)N(C)CCc1ccccn1
Ki [1]: 1.1 µM
Activity [5]: Dose-dependent effect
IC50 [6]: 10 µM
inhibition [7]: 70%
Activity (Rattus norvegicus [3]): Dose-dependent effect

CCCCCCCCCCCOc1ccc(C(=O)N[C@@H](Cc2c[nH]cn2)C(=O)N[C@@H](Cc2ccc(O)cc2)C(=O)N[C@@H](Cc2ccccc2)C(=O)NCCCn2ccnc2)cc1
inhibition (Rattus norvegicus [4]): 7%
IC50 [2]: 12.3 µM

O=C(CNC(=O)[C@H](Cc1cn(C(c2ccccc2)(c2ccccc2)c2ccccc2)cn1)NC(=O)c1coc(-c2ccccc2)n1)N[C@@H](Cc1c[nH]cn1)C(=O)O
IC50 [9]: 2.6 µM
IC50 [10]: 14 µM
IC50 [6]: 41 µM
inhibition (Rattus norvegicus [4]): 86%
IC50 [2]: 38 µM

CCCCCCCCCCC(=O)N[C@@H](Cc1ccc(O)cc1)C(=O)N[C@@H](Cc1c[nH]cn1)C(=O)N[C@@H](Cc1ccc(O)cc1)C(=O)N(C)CCc1ccccn1
Ki [1]: 2.8 µM
Activity [8]: Non-toxic
IC50 [9]: > 100 µM
IC50 [10]: > 100 µM
Activity [5]: Dose-dependent effect
IC50 [6]: 4.3 µM
IC50 [2]: 6.3 µM
inhibition [7]: 70%
Activity (Rattus norvegicus [3]): Active

CN(C(=O)[C@H](Cc1cnc[nH]1)NC(=O)OCc1ccccc1)[C@@H](Cc1ccccc1)C(=O)N[C@@H](Cc1ccc(O)cc1)C(=O)NO
Ki [1]: 14.5 µM
Activity [5]: Dose-dependent effect
inhibition [7]: 70%
Activity (Rattus norvegicus [3]): Active

O=C(CNC(=O)[C@H](Cc1cn(C(c2ccccc2)(c2ccccc2)c2ccccc2)cn1)NC(=O)c1coc(-c2ccccc2)n1)N[C@@H](Cc1ccccc1)C(=O)O
IC50 [2]: 30 µM
